Experimental data from ChEMBL document CHEMBL1142672 (J Med Chem, 2005).
pKi: −log10 of the molar value. Calls of active or inactive are those of the source. The calls are words filed in the database; no cut-off is given here.

Experiments:
[1] = molecular target: 3',5'-cyclic-AMP phosphodiesterase 4A (Homo sapiens, UniProt P27815); test: Inhibition of [3H]cAMP binding to recombinant human Phosphodiesterase 4AL (PDE4AL) in baculovirus expression system
[2] = molecular target: cGMP-specific 3',5'-cyclic phosphodiesterase (Homo sapiens) (UniProt O76074); test: Inhibition of [3H]cGMP binding to human Phosphodiesterase 5 at 30 uM; Inactive
[3] = molecular target: Phosphodiesterase 4 (Homo sapiens, UniProt P27815+Q08499+Q07343+Q08493); test: Inhibition of [3H]cAMP binding to human lung Phosphodiesterase 4; type: protein assay
[4] = molecular target: 3',5'-cyclic-AMP phosphodiesterase 4B (Homo sapiens, UniProt Q07343); test: Inhibition of [3H]cAMP binding to recombinant human Phosphodiesterase 4BL (PDE4BL) in baculovirus expression system
[5] = molecular target: T1, 3',5'-cyclic-AMP phosphodiesterase 4D (Homo sapiens, UniProt Q08499); test: Inhibition of [3H]cAMP binding to recombinant human Phosphodiesterase 4D5 (PDE4D5) in baculovirus expression system
[6] = molecular target: Phosphodiesterase 3 (Homo sapiens) (UniProt Q14432+Q13370); test: Inhibition of [3H]cAMP binding to human phosphodiesterase 3 at 30 uM; Inactive; type: protein assay
In short: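 Enzyme isolated from freshly collected human platelets. [3H]cAMP SPA kit assay, substrate at 200 nM (near Km under assay conditions). Compounds tested at 30 µM.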

[7] = molecular target: T1, 3',5'-cyclic-AMP phosphodiesterase 4D; test: Inhibition of [3H]cAMP binding to recombinant human Phosphodiesterase 4DE (PDE4DE) in baculovirus expression system
[8] = molecular target: T1, 3',5'-cyclic-AMP phosphodiesterase 4D; test: Inhibition of [3H]cAMP binding to recombinant human Phosphodiesterase 4D3 (PDE4D3) in baculovirus expression system

Sequence of 3',5'-cyclic-AMP phosphodiesterase 4A (P27815 whole entry): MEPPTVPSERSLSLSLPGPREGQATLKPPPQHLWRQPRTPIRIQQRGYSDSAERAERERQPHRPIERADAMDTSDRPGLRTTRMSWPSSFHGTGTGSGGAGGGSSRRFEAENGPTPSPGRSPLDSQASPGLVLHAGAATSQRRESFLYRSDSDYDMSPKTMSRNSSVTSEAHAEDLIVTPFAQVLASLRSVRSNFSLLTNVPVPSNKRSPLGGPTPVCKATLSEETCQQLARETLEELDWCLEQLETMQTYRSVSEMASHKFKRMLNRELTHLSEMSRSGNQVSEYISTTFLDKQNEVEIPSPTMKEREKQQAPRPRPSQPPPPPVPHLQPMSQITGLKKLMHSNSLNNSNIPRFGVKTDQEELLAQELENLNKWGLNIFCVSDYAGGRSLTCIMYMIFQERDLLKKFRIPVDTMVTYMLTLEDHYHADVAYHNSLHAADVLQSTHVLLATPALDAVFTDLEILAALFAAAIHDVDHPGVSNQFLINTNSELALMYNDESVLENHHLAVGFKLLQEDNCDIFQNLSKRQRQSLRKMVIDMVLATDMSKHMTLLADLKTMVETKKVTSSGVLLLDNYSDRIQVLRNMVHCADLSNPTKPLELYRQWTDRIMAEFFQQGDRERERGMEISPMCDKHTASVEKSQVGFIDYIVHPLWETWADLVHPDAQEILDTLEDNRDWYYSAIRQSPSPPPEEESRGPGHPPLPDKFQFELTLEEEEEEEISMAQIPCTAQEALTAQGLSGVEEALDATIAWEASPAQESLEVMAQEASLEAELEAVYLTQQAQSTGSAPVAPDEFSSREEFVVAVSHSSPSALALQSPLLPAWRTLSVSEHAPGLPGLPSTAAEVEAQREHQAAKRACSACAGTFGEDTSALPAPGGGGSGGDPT
T1 sequence (Q08499 whole entry): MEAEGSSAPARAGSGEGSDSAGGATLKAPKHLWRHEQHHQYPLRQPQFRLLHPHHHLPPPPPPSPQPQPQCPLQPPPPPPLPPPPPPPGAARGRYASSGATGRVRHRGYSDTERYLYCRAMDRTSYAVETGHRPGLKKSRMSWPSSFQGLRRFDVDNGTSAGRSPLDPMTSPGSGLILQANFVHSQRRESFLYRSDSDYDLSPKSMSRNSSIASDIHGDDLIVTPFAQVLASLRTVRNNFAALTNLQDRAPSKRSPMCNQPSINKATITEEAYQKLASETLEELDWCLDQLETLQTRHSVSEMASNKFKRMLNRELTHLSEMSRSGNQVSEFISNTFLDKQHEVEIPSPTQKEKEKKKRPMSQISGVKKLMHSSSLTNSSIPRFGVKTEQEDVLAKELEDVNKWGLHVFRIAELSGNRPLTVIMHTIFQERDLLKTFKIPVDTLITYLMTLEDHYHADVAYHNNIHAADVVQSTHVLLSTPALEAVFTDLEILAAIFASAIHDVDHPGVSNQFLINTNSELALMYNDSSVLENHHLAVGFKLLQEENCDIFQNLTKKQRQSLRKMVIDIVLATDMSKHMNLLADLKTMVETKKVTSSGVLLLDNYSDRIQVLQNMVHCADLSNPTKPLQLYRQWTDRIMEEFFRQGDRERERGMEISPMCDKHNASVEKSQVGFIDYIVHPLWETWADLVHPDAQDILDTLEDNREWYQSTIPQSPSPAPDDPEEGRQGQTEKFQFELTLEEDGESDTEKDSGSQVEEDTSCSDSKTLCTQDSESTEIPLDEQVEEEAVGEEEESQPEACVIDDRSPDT
Sequence of 3',5'-cyclic-AMP phosphodiesterase 4B (Q07343 whole entry): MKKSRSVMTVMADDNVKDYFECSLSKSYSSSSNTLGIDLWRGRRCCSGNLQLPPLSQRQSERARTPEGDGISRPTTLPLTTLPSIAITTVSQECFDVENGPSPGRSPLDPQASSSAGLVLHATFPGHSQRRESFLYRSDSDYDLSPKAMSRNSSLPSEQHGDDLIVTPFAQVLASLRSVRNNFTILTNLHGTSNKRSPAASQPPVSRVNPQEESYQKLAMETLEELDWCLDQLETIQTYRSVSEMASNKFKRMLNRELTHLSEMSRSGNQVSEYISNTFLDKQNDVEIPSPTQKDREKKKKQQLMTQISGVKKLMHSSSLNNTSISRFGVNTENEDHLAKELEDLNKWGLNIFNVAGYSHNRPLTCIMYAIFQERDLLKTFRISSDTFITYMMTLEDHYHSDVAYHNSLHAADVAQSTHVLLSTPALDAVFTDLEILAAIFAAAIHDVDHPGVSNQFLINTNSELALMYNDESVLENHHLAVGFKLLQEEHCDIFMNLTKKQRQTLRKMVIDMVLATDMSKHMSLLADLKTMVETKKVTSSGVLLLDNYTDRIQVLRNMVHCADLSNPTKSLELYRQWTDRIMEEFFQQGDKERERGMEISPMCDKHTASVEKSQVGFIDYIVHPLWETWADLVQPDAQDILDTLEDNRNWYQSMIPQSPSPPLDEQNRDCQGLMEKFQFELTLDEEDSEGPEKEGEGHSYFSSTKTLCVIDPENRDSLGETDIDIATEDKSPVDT

| pKi [1] | Effect [2] | Ki [3] | pKi [4] | pKi [5] | Effect [6] | pKi [7] | pKi [8] | SMILES |
| --- | --- | --- | --- | --- | --- | --- | --- | --- |
| 6.81 | inactive | 0.025 µM | 8.12 | 8.31 | inactive | 6.51 | 8.10 | COc1ccc(Cn2cnc(N)c3nc(C(C)(C)COc4ccc(C(N)=O)cc4)nc2-3)cc1OC1CCCC1 |
| 6.99 | inactive | 0.0093 µM | 8.28 | 8.26 | inactive | 6.61 | 8.52 | COC(=O)c1ccc(OCC(C)(C)c2nc3c(N)ncn(Cc4ccc(OC)c(OC5CCCC5)c4)c-3n2)cc1 |
| < 4.30 | – | – | < 4.30 | < 4.30 | – | < 4.30 | < 4.30 | CC1CC(=O)NN=C1c1ccc(-n2ccnc2)cc1 (stereo not given) [CI-930] |
| 5.28 | inactive | 1.47 µM | 6.37 | 6.49 | inactive | 5.30 | 6.31 | COc1cccc(OC[C@H](C)c2nc3c(N)ncn(Cc4ccc(OC)c(OC5CCCC5)c4)c-3n2)c1 |
| < 4.30 | inactive | 5.23 µM | < 4.30 | < 4.30 | inactive | < 4.30 | 5.37 | COc1ccc(Cn2cnc(N)c3nc(C(C)(C)COc4ccc(C(=O)O)cc4)nc2-3)cc1OC1CCCC1 |
| 5.41 | inactive | 0.436 µM | 6.57 | 6.85 | inactive | 5.54 | 6.76 | CCNc1ncn(Cc2ccc(OC)c(OC3CCCC3)c2)c2nc(C(C)C)nc1-2 |
